Measured values reported in ChEMBL document CHEMBL2176933 (J Med Chem, 2012).

Assays:
[1] = Clearance in rat hepatocytes; assay type: ADME, cell-based, Liver, Hepatocyte
In short: (§1)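 Metabolic stability determined in vitro in cryopreserved hepatocytes, human and rat.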

MDR1 (human) = test: Apparent permeability from apical to basolateral side of MDCK cells expressing human MDR1; assay type: ADME, cell-based, Canis lupus familiaris; conditions: dog
In short: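 Transport measured in an MDCK cell line transfected with human P-gp (MDR1); apical-to-basolateral and basolateral-to-apical permeability determined; efflux ratio taken as (B−A)/(A−B).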

MDCK = test: Efflux ratio of permeability from basolateral to apical over apical to basolateral side in MDCK cells expressing human MDR1; conditions: dog
[2] = Selectivity ratio of Ki for JAK2 to Ki for LRRK2
In short: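 Ratio computed as JAK2 Ki divided by LRRK2 Ki, both from biochemical assays.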

[3] = biological target: T1, Leucine-rich repeat serine/threonine-protein kinase 2 (Homo sapiens, UniProt Q5S007); test: Inhibition of LRRK2 using FAM-LRRKtide as substrate after 120 mins by microfluidic capillary electrophoresis assay
T1 sequence (Q5S007 whole entry): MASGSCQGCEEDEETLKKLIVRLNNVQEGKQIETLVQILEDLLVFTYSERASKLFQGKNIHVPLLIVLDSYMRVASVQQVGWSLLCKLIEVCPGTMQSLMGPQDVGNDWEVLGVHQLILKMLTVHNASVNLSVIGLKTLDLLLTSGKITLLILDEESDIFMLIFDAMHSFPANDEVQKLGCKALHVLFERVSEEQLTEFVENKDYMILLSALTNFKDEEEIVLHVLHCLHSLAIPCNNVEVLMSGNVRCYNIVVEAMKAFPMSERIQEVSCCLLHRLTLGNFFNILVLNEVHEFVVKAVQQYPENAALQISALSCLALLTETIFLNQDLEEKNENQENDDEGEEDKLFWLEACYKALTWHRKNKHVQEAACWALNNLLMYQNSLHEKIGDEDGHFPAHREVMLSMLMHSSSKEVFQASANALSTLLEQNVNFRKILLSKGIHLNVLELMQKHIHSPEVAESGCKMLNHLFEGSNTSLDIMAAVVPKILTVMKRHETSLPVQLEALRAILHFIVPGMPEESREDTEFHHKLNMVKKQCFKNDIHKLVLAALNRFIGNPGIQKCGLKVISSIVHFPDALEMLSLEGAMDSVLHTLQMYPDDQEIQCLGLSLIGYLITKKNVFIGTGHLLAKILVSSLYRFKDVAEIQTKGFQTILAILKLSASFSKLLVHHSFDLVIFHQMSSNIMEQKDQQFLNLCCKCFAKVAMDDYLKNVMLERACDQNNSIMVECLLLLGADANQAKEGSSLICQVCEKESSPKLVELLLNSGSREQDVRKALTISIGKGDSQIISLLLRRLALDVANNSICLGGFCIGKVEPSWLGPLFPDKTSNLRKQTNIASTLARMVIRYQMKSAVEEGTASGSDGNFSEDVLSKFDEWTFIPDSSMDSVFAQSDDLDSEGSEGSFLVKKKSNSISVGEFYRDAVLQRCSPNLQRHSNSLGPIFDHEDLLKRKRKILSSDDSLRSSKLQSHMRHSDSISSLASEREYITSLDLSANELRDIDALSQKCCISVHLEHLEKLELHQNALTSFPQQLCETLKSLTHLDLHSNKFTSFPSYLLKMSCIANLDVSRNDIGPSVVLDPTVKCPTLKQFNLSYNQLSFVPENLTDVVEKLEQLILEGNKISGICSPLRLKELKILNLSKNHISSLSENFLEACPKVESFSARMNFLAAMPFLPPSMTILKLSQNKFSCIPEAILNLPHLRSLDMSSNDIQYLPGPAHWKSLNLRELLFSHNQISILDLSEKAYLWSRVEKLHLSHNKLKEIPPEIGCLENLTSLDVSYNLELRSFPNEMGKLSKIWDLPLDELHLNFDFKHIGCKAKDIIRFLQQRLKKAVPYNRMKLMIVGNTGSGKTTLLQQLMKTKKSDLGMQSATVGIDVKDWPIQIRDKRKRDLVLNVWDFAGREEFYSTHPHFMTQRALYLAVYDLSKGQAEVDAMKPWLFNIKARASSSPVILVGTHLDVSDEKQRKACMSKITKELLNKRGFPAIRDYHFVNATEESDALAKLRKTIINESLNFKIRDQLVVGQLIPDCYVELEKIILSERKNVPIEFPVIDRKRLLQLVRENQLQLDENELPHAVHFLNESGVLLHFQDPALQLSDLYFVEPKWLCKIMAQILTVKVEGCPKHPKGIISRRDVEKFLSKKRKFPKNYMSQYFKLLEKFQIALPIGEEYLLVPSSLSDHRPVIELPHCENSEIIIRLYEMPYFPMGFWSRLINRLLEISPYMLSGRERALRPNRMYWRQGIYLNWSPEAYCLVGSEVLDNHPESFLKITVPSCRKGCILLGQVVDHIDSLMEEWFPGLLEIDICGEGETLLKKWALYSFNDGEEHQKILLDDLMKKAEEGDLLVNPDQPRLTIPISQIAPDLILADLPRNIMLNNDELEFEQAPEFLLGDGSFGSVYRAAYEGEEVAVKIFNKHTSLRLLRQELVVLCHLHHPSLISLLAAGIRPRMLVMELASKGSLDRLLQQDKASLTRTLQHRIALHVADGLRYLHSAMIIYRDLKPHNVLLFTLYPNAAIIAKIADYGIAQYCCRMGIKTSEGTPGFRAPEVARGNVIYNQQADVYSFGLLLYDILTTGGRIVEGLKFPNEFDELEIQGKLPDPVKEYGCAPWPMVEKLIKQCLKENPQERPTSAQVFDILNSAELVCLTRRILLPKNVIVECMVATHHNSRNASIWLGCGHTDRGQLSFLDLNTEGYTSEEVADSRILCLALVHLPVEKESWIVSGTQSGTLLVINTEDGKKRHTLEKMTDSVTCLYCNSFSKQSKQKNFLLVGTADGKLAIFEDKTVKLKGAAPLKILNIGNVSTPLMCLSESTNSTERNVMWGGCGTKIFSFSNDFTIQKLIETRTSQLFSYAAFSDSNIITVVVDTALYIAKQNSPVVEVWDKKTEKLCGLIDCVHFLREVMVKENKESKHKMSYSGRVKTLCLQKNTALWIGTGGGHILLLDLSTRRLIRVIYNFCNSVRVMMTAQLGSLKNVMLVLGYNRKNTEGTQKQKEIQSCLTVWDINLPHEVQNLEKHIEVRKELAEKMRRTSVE

[4] = biological target: T2, Dual specificity protein kinase TTK (Homo sapiens) (UniProt P33981); test: Inhibition of TTK at 0.1 uM
T2 sequence (whole entry): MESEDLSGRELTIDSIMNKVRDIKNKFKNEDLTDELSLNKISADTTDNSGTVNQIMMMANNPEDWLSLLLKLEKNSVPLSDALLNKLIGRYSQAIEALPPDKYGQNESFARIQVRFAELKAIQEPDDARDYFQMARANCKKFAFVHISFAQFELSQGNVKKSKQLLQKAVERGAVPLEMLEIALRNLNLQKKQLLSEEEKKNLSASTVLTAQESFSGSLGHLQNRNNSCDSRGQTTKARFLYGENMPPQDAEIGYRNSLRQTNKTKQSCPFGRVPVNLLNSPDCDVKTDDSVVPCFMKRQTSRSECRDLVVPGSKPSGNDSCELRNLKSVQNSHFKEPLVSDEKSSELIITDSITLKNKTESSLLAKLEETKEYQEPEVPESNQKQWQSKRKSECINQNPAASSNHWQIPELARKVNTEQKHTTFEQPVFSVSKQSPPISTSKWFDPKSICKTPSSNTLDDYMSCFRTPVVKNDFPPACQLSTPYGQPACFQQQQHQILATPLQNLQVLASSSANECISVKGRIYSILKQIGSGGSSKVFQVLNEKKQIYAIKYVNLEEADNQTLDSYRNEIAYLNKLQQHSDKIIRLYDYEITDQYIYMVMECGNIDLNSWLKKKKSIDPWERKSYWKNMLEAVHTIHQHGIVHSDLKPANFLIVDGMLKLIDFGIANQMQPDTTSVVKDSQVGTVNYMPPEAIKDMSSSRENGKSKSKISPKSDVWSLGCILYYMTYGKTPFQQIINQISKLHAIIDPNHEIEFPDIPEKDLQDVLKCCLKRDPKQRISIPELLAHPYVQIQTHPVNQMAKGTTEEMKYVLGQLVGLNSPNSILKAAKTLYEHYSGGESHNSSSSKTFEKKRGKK
In short: (§2)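 Percent inhibition of TTK activity measured at 0.1 μM and 1 μM in a kinase selectivity profiling panel.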

[5] = biological target: T2, Dual specificity protein kinase TTK (Homo sapiens); test: Inhibition of TTK at 1 uM; in short: as §2
[6] = biological target: T1, Leucine-rich repeat serine/threonine-protein kinase 2; test: Inhibition of autophosphorylation of LRRK2 in human HEK293 cells; assay type: cell-based
[7] = biological target: T3, Dual specificity protein kinase TTK (Homo sapiens, UniProt P33981); test: Inhibition of TTK
T3 sequence (P33981 whole entry): T2 sequence (whole entry)
In short: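 TTK Ki determined in a Lanthascreen biochemical assay.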

[8] = Selectivity ratio of Ki for TTK to Ki for LRRK2
In short: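 Ratio computed as TTK Ki, from a Lanthascreen assay, divided by LRRK2 Ki from the biochemical assay.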

[9] = Clearance in human hepatocytes; assay type: ADME, cell-based, Liver, Hepatocyte; in short: as §1
PBL = test: Genotoxicity in human PBL assessed as induction of micronuclei formation; assay type: toxicity, cell-based
[10] = Plasma protein binding in rat; assay type: ADME, cell-free; conditions: read-out: PPB (converted)
In short: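 Plasma protein binding measured in vitro in rat plasma; used to convert total clearance to unbound clearance and total to unbound plasma levels.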

Mus musculus [11] = species: Mus musculus; test: Genotoxicity in mouse by micronucleus study; assay type: toxicity, organism-based; conditions: in vivo
Cytochrome P450 1A2 = biological target: T4, Cytochrome P450 1A2 (Homo sapiens, UniProt P05177); test: Time dependent inhibition of CYP1A2; assay type: ADME
T4 sequence (P05177 whole entry): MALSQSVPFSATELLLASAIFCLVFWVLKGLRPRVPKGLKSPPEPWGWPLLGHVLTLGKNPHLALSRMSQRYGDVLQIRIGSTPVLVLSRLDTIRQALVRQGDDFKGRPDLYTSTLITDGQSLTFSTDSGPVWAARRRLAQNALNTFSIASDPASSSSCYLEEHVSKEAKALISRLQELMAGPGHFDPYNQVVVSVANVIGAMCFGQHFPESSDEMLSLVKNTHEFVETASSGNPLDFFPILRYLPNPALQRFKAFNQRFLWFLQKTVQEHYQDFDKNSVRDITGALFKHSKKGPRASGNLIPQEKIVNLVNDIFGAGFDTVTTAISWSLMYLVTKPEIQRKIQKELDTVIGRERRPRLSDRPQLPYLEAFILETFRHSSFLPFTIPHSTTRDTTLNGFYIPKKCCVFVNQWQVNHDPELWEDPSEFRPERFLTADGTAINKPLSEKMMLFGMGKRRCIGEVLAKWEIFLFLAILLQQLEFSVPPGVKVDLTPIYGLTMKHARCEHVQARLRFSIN

[12] = Solubility of the compound; assay type: physicochemical
Mus musculus [13] = test: Inhibition of LRRK2 G2019S mutant phosphorylation at Ser1292 in po dosed BAC transgenic mouse brain after 1 to 24 hrs; assay type: functional, organism-based
In short: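 Single oral dose of 15 or 50 mg/kg in G2019S human LRRK2 BAC transgenic mice. Hippocampus sampled at 1, 3, 6 and 12 h (n = 4/dose) and at 24 h (n = 1) to measure pSer1292 LRRK2 and brain compound levels. Inhibition expressed relative to vehicle-dosed mice (n = 3), with a direct inhibition PK/PD model fitted.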

Cynomolgus monkey [14] = test: Unbound plasma AUC (0 to 24 hrs) in cynomolgus monkey at 25 mg/kg, po administered for 7 days; assay type: ADME, organism-based, Macaca fascicularis; design: dose 25 mg/kg, route oral; conditions: in vivo
Rattus norvegicus [15] = test: Unbound plasma AUC (0 to 24 hrs) in Sprague-Dawley rat at 50 mg/kg, po administered for 7 days; assay type: ADME, organism-based; design: dose 50 mg/kg, route oral; conditions: in vivo
Rattus norvegicus [16] = test: Unbound plasma AUC (0 to 24 hrs) in Sprague-Dawley rat at 100 mg/kg, po administered for 7 days; assay type: ADME, organism-based; design: dose 100 mg/kg, route oral; conditions: in vivo
[17] = biological target: T1, Leucine-rich repeat serine/threonine-protein kinase 2; conditions: 0.1 uM
[18] = Ratio of unbound drug level in brain to plasma in cynomolgus monkey at 10 to 65 mg/kg, po administered for 7 days; assay type: ADME, organism-based, Macaca fascicularis; design: dose 10-65 mg/kg, route oral; conditions: brain and plasma (unbound)
In short: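 Cynomolgus monkeys in a 7-day repeat-dose toxicity study at 10, 25 and 65 mg/kg. Terminal brain and CSF levels were taken 24 h after the day-7 dose. Total brain/plasma levels were converted to an unbound brain/unbound plasma ratio using in vitro plasma and brain protein binding values.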

Rattus norvegicus [19] = test: Genotoxicity in Sprague-Dawley rat assessed as micronucleated polychromatic erythrocytes in bone marrow at 100 mg/kg, po qd for 2 days; assay type: toxicity, organism-based; design: dose 100 mg/kg, route oral; conditions: in vivo, 48 h
Rattus norvegicus [20] = test: Unbound plasma AUC (0 to 24 hrs) in Sprague-Dawley rat at 100 mg/kg, po qd for 2 days; assay type: ADME, organism-based; design: dose 100 mg/kg, route oral; conditions: in vivo
Rattus norvegicus [21] = test: Unbound plasma AUC (0 to 24 hrs) in Sprague-Dawley rat at 10 mg/kg, po administered for 7 days; assay type: ADME, organism-based; design: dose 10 mg/kg, route oral; conditions: in vivo
Mus musculus [22] = test: Inhibition of LRRK2 G2019S mutant phosphorylation at Ser1292 in ip dosed BAC transgenic mouse brain after 1 to 24 hrs; assay type: functional, organism-based
In short: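 Single ip injection of 10 or 50 mg/kg in BAC transgenic mice expressing human G2019S LRRK2. Hippocampus collected at 1, 2.5 or 6 h post-dose (n = 3/dose). pSer1292 LRRK2 and compound concentration measured in brain. Percent inhibition normalised to vehicle-dosed mice (n = 3), with a direct inhibition model fitted to the data.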

[23] = biological target: ALK tyrosine kinase receptor (Homo sapiens) (UniProt Q9UM73); test: Inhibition of ALK at 0.1 uM
Chain of ALK tyrosine kinase receptor (Homo sapiens) (Q9UM73 19-1620 limits assumed): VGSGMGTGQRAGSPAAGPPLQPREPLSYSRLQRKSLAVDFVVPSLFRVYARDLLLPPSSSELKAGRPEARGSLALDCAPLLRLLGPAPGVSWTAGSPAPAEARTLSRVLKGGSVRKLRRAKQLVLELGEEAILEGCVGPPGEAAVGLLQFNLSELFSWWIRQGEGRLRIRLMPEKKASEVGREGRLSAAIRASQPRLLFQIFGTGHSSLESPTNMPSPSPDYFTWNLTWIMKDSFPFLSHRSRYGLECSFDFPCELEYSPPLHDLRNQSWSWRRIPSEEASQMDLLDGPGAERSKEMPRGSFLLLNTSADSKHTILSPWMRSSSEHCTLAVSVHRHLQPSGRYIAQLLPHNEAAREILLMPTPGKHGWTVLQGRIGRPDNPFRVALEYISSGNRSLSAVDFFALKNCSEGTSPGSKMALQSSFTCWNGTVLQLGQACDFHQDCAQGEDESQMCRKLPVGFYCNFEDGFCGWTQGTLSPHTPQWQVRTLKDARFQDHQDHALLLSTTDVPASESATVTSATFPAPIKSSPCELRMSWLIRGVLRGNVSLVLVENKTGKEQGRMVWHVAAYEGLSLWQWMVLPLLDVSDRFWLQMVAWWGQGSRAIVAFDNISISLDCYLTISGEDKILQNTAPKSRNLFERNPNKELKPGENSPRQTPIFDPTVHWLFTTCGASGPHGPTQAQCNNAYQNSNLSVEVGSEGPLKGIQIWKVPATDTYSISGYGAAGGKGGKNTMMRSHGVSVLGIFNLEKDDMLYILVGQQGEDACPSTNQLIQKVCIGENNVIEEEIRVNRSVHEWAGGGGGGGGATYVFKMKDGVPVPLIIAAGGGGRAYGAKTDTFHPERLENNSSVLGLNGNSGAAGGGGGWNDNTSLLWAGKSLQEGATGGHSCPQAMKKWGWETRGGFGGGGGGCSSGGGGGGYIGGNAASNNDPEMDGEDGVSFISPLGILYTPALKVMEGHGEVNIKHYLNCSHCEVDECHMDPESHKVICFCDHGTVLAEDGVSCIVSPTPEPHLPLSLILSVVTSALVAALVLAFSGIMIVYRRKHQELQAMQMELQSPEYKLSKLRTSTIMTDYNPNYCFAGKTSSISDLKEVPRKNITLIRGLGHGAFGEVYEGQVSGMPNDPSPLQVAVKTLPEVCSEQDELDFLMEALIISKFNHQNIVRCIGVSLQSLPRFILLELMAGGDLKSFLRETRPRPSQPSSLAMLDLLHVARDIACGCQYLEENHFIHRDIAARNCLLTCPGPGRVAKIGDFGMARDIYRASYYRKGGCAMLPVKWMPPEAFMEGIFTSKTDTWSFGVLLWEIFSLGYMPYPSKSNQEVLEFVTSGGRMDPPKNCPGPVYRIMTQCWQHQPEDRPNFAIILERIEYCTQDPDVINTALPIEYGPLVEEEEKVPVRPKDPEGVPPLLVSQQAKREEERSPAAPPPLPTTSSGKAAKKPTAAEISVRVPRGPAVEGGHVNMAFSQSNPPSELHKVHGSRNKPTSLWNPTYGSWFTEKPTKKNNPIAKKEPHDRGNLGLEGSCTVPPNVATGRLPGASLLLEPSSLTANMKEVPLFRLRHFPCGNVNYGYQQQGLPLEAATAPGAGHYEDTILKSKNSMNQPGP
In short: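 Percent inhibition measured in a commercial kinase selectivity profiling panel, with compound tested at a single concentration of 0.1 μM.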

[24] = Plasma protein binding in cynomolgus monkey; assay type: ADME, cell-free, Macaca fascicularis; conditions: read-out: PPB (converted)
Rattus norvegicus [25] = test: Toxicity in Sprague-Dawley rat assessed as mortality at 10 to 100 mg/kg, po administered for 7 days; assay type: organism-based; design: dose 10-100 mg/kg, route oral; conditions: in vivo, 168 h
Cynomolgus monkey [26] = test: Unbound plasma AUC (0 to 24 hrs) in cynomolgus monkey at 10 mg/kg, po administered for 7 days; assay type: ADME, organism-based, Macaca fascicularis; design: dose 10 mg/kg, route oral; conditions: in vivo
Cynomolgus monkey [27] = test: Unbound plasma AUC (0 to 24 hrs) in cynomolgus monkey at 65 mg/kg, po administered for 7 days; assay type: ADME, organism-based, Macaca fascicularis; design: dose 65 mg/kg, route oral; conditions: in vivo
[28] = biological target: 5-hydroxytryptamine receptor 2B (Homo sapiens) (UniProt P41595); test: Inhibition of recombinant human 5HT2B receptor expressed in CHO cells at 10 uM; assay type: cell-based
Chain of 5-hydroxytryptamine receptor 2B (Homo sapiens) (P41595 whole entry): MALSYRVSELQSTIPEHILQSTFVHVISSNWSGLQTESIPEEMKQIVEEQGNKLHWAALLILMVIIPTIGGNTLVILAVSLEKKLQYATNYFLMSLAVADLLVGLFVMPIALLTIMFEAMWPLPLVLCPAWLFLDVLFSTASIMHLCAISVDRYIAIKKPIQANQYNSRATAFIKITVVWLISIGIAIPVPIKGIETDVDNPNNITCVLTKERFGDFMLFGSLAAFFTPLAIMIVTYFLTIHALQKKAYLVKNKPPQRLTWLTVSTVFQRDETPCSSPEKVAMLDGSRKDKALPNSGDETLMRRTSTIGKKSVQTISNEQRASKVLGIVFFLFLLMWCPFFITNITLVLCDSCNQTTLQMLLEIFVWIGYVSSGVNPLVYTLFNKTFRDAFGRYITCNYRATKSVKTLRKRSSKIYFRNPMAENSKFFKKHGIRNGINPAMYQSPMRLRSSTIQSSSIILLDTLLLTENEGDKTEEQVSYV

Nucleic Acid = test: Ratio of drug level CSF to unbound drug level in plasma in cynomolgus monkey at 10 to 65 mg/kg, po administered for 7 days; assay type: ADME, organism-based, Macaca fascicularis; design: dose 10-65 mg/kg, route oral; conditions: in vivo, 168 h
In short: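 Cynomolgus monkeys in a 7-day repeat-dose toxicity study at 10, 25 and 65 mg/kg. Terminal CSF and plasma levels were taken 24 h after the last dose on day 7. Plasma drug was converted to unbound using in vitro plasma protein binding, and the ratio is expressed as CSF over unbound plasma.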

Structure (SMILES) | CLhep predicted [1] | Papp A→B (MDR1 (human)) | Ratio (MDCK) | Ratio Ki [2] | Ki [3] | inhibition [4] | IC50 [6] | Ratio Ki [8] | CLhep predicted [9] | fraction unbound [10] | also measured
CNc1nc(Nc2ccc(C(=O)N3CCOCC3)cc2OC)ncc1C(F)(F)F | 7.6 mL/min/kg | 18.2 ×10⁻⁶ cm/s | 1.2 | > 1930 | 2 nM | 55% | 9 nM | 13 | 1.8 mL/min/kg | 0.137 | inhibition [5]: 98%; Ki [7]: 25 nM; Activity (PBL): Toxic; Activity (Mus musculus [11]): Toxic
CNc1nc(Nc2ccc(-c3nnnn3C)cc2Cl)ncc1C(F)(F)F | – | – | 0.7 | – | 8 nM | – | 100 nM | 3.3 | – | – | inhibition (INH) (Cytochrome P450 1A2): Active; solubility [12]: Insoluble
CCNc1nc(Nc2cc(F)c(C(=O)N3CCOCC3)cc2OC)ncc1C(F)(F)F | 14 mL/min/kg | 10.4 ×10⁻⁶ cm/s | 0.9 | > 3200 | 1 nM | > 65% | 9 nM | 53 | 3.2 mL/min/kg | 0.034 | inhibition (Mus musculus [13]): Dose-dependent effect; fAUC (Cynomolgus monkey [14]): 3.1 µM·h; fAUC (Rattus norvegicus [15]): 3.9 µM·h; fAUC (Rattus norvegicus [16]): 4.7 µM·h; inhibition [17]: > 65%; Kp uu at 168 h [18]: 0.6; Activity (Rattus norvegicus [19]): Non-toxic; fAUC (Rattus norvegicus [20]): 5.95 µM·h; fAUC (Rattus norvegicus [21]): 0.8 µM·h; inhibition (Mus musculus [22]): Dose-dependent effect; inhibition [23]: > 65%; fraction unbound [24]: 0.055; Activity (Rattus norvegicus [25]): Non-toxic; fAUC (Cynomolgus monkey [26]): 0.8 µM·h; fAUC (Cynomolgus monkey [27]): 7.8 µM·h; inhibition [28]: > 70%; Ratio (Nucleic Acid): 0.82
